ChEMBL document CHEMBL3526048, “In vitro metabolism of rivoglitazone, a novel peroxisome proliferator-activated receptor γ agonist, in rat, monkey, and human liver microsomes and freshly isolated hepatocytes” (Drug Metab Dispos, 2011)

Columns and labels:
[1] = Drug metabolism in cynomolgus monkey liver microsomes assessed as formation of 3-(4-((6-methoxy-1-methyl-1H-benzo[d]imidazol-2-yl)methoxy)phenyl)-2-(methylthio)propanoic acid at 20 uM after 2 to 4 hrs by radio-HPLC/LC-MS/MS analysis in presence of NADPH-generating system/SAM and UDPGA/SAM; assay type: ADME, Macaca fascicularis
[2] = Drug metabolism in rat hepatocytes assessed as formation of 2-amino-3-((1-carboxy-2-(4-((6-methoxy-1-methyl-1H-benzo[d]imidazol-2-yl)methoxy)phenyl)ethyl)disulfanyl)propanoic acid at 30 uM after 3 hrs by radio-HPLC/LC-MS/MS analysis; assay type: ADME, cell-based, Hepatocyte
[3] = biological target: T1, UDP-glucuronosyltransferase 2B7 (Homo sapiens, UniProt P16662); test: Activity of human UGT2B7 expressed in microsomes isolated from baculovirus infected insect cell assessed as enzyme-mediated 5-(4-((6-methoxy-1H-benzo[d]imidazol-2-yl)methoxy)benzyl)thiazolidine-2,4-dione formation at 20 uM after 4 hrs by radio-HPLC/LC-MS/MS analysis in presence of NADPH-generating system and NADPH-generating system/SAM in presence of UDPGA and UDPGA/SAM; assay type: ADME
T1 sequence (P16662 whole entry): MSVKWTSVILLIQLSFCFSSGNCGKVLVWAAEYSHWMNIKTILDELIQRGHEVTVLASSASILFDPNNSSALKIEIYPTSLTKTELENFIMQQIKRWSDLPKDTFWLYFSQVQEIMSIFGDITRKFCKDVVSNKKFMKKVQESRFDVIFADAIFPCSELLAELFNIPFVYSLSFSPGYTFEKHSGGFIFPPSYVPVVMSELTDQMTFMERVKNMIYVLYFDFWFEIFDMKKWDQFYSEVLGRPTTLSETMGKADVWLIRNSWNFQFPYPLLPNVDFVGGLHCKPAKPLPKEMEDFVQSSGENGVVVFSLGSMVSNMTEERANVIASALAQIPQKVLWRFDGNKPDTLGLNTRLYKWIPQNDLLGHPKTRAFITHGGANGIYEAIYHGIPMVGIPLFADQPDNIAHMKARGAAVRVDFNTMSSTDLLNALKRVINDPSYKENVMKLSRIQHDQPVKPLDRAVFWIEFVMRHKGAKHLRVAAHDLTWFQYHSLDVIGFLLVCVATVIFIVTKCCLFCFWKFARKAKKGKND

[4] = biological target: T2, Cytochrome P450 2C8 (Homo sapiens, UniProt P10632); test: Activity of human CYP2C8 expressed in microsomes isolated from baculovirus infected insect cell assessed as enzyme-mediated 5-hydroxy-5-(4-((6-methoxy-1-methyl-1H-benzo[d]imidazol-2-yl)methoxy)benzyl)thiazolidine-2,4-dione formation at 20 uM after 2 hrs by radio-HPLC/LC-MS/MS analysis in presence of NADPH-generating system and NADPH-generating system/SAM; assay type: ADME
T2 sequence (P10632 whole entry): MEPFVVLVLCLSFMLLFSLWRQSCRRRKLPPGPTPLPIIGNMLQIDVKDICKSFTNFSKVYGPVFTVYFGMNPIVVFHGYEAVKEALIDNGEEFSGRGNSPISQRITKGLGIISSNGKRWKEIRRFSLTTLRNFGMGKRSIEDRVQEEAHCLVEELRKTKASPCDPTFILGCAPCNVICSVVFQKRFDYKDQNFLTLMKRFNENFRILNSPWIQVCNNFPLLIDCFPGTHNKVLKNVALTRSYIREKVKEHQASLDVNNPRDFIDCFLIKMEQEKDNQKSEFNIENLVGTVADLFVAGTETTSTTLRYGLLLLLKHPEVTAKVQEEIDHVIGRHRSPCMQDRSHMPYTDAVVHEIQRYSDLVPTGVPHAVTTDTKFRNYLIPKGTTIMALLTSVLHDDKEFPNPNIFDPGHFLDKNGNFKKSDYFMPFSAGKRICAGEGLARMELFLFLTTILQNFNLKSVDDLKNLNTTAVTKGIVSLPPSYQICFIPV
Outline: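 Baculovirus/insect-cell microsomes expressing single human CYPs, 1 mg/ml protein, with 50 mM potassium phosphate (pH 7.4) or 100 mM Tris-HCl (pH 7.5). NADPH-generating system: 2 mM NADP⁺, 20 mM glucose 6-phosphate, 2 units/ml G6PDH, 10 mM MgCl₂. [¹⁴C]rivoglitazone at 20 μM, 2 h at 37°C with shaking. Control used insect-cell control supersomes. Stopped with acetonitrile; supernatant concentrated under nitrogen; metabolites analysed by radio-HPLC, LC-MS and LC-MS/MS.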

[5] = biological target: Cytochrome P450 2D6 (Homo sapiens, UniProt P10635); test: Activity of human CYP2D6 expressed in microsomes isolated from baculovirus infected insect cell assessed as enzyme-mediated 3-(4-((6-methoxy-1-methyl-1H-benzo[d]imidazol-2-yl)methoxy)phenyl)-2-(methylsulfonyl)propanamide formation at 20 uM after 2 hrs by radio-HPLC/LC-MS/MS analysis in presence of NADPH-generating system/SAM; assay type: ADME
Sequence of Cytochrome P450 2D6 (P10635 whole entry): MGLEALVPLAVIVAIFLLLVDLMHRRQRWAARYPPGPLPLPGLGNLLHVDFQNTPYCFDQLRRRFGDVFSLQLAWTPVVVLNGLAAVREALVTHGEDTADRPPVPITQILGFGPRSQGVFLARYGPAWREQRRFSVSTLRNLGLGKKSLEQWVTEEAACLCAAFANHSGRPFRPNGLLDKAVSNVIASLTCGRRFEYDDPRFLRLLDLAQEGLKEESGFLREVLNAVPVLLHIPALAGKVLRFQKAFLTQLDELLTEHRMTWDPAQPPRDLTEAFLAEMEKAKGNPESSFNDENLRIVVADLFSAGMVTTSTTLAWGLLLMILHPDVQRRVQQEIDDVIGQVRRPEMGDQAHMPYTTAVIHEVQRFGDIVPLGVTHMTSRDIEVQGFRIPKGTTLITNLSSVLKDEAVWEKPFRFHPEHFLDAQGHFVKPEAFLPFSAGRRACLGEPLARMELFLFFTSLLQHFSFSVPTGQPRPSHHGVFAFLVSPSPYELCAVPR

[6] = biological target: T1, UDP-glucuronosyltransferase 2B7; test: Activity of human UGT2B7 expressed in microsomes isolated from baculovirus infected insect cell assessed as enzyme-mediated 2-amino-3-((1-carboxy-2-(4-((6-methoxy-1-methyl-1H-benzo[d]imidazol-2-yl)methoxy)phenyl)ethyl)disulfanyl)propanoic acid formation at 20 uM after 4 hrs by radio-HPLC/LC-MS/MS analysis in presence of UDPGA and UDPGA/SAM; assay type: ADME
[7] = Drug metabolism in monkey hepatocytes assessed as formation of 2-mercapto-3-(4-((6-methoxy-1-methyl-1H-benzo[d]imidazol-2-yl)methoxy)phenyl)propanamide at 30 uM after 3 hrs by radio-HPLC/LC-MS/MS analysis in presence of NADPH-generating system and NADPH-generating system/SAM; conditions: cynomolgus monkey
[8] = biological target: T1, UDP-glucuronosyltransferase 2B7; test: Activity of human UGT2B7 expressed in microsomes isolated from baculovirus infected insect cell assessed as enzyme-mediated compound formation treated with [14C]-rivoglitazone at 20 uM after 4 hrs by radio-HPLC/LC-MS/MS analysis in presence of UDPGA, UDPGA/SAM

Row | Drug metabolism [1] | Drug metabolism [2] | Drug metabolism [3] | Drug metabolism [4] | Drug metabolism [5] | Drug metabolism [6] | Drug metabolism [7] | Drug metabolism [8] | SMILES
1 | metabolite_detected | metabolite_not_detected | metabolite_not_detected | metabolite_detected | metabolite_not_detected | metabolite_not_detected | metabolite_not_detected | – | COc1ccc2nc(COc3ccc(C[14CH]4SC(=O)NC4=O)cc3)n(C)c2c1.Cl (racemic)
2 | – | – | – | – | – | – | – | metabolite_detected | COc1ccc2nc(COc3ccc(CC(S)C(=O)O)cc3)n(C)c2c1 (stereo not drawn)
